{"source": "paper PMC3086726", "about": "(Nuclear medicine and biology, 2010)", "key": {"[1]": {"assay": "Stability of 99mTc-cyclized analogues to cysteine challenge", "type": "physicochemical", "conditions": "pH 7.4, 37 °C"}, "[2]": {"assay": "In vitro stability of 99mTc-cyclized analogues in PBS", "type": "physicochemical", "conditions": "pH 7.4, 37 °C", "how_it_was_run": "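Test peptides were labelled with 99mTc by exchange from 99mTc-glucoheptonate (pH 7.9–8.1, 60 °C, 30 min), purified by radio-RP-HPLC, mixed with gentisic acid and evaporated. They were diluted in PBS or 1 mM cysteine, adjusted to pH 7.4 and incubated at 37 °C. Aliquots at 1, 2, 4 and 24 h were analysed by RP-HPLC for % intact. Replicate measurements used radio-TLC on C18 (10% ammonium acetate; 1:1 TFA-water/acetonitrile).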"}, "[3]": {"type": "in vitro ADME", "conditions": "mouse, serum, pH 7.4"}, "[4]": {"conditions": "mouse, cited from earlier work"}}, "note": "Read-outs that look alike come from different tables or passages of the source."}
{"substance": "^99mTc-Tyr^3-octreotate [99mTc-TATE]", "values": [{"measurement": "percent intact 99mTc-analogue post purification", "setting": "[1]; 1 mM Cys, 1 h", "value": "95.8 ± 2.4", "unit": "%"}, {"measurement": "percent intact 99mTc-analogue post purification", "setting": "[1]; 1 mM Cys, 2 h", "value": "85.3 ± 4.0", "unit": "%"}, {"measurement": "percent intact 99mTc-analogue post purification", "setting": "[1]; 1 mM Cys, 4 h", "value": "77.8 ± 3.3", "unit": "%"}, {"measurement": "percent intact 99mTc-analogue post purification", "setting": "[1]; 1 mM Cys, 24 h", "value": "45.0 ± 5.8", "unit": "%"}, {"measurement": "percent intact 99mTc-analogue post purification", "setting": "[1]; 10 mM Cys, 1 h", "value": "63.9 ± 4.1", "unit": "%"}, {"measurement": "percent intact 99mTc-analogue post purification", "setting": "[1]; 10 mM Cys, 2 h", "value": "53.3 ± 3.5", "unit": "%"}, {"measurement": "percent intact 99mTc-analogue post purification", "setting": "[1]; 10 mM Cys, 4 h", "value": "42.5 ± 5.6", "unit": "%"}, {"measurement": "percent intact 99mTc-analogue post purification", "setting": "[1]; 10 mM Cys, 24 h", "value": "15.0 ± 8.3", "unit": "%"}, {"measurement": "percent intact 99mTc-analogue post purification", "setting": "[2]; 1 h", "value": "86.2 ± 5.4", "unit": "%"}, {"measurement": "percent intact 99mTc-analogue post purification", "setting": "[2]; 2 h", "value": "73.7 ± 4.3", "unit": "%"}, {"measurement": "percent intact 99mTc-analogue post purification", "setting": "[2]; 4 h", "value": "60.4 ± 1.8", "unit": "%"}, {"measurement": "percent intact 99mTc-analogue post purification", "setting": "[2]; 24 h", "value": "37.9 ± 7.7", "unit": "%"}, {"measurement": "percent intact 99mTc-analogue post purification", "setting": "[3]; 1 h", "value": "97.4 ± 1.9", "unit": "%"}, {"measurement": "percent intact 99mTc-analogue post purification", "setting": "[3]; 2 h", "value": "97.1 ± 1.5", "unit": "%"}, {"measurement": "percent intact 99mTc-analogue post purification", "setting": "[3]; 4 h", "value": "95.2 ± 1.7", "unit": "%"}, {"measurement": "percent intact 99mTc-analogue post purification", "setting": "[3]; 24 h", "value": "57.6 ± 7.5", "unit": "%"}, {"measurement": "In vivo biodistribution, Adrenals", "setting": "[4]; 4 h", "value": "0.14 ± 0.06", "unit": "%ID/g"}, {"measurement": "In vivo biodistribution, Blood", "setting": "[4]; 4 h", "value": "0.44 ± 0.05", "unit": "%ID/g"}, {"measurement": "In vivo biodistribution, Kidney", "setting": "[4]; 4 h", "value": "1.37 ± 0.29", "unit": "%ID/g"}, {"measurement": "In vivo biodistribution, Lg. Int", "setting": "[4]; 4 h", "value": "60.20 ± 6.39", "unit": "%ID/g"}, {"measurement": "In vivo biodistribution, Liver", "setting": "[4]; 4 h", "value": "0.66 ± 0.03", "unit": "%ID/g"}, {"measurement": "In vivo biodistribution, Muscle", "setting": "[4]; 4 h", "value": "0.05 ± 0.01", "unit": "%ID/g"}, {"measurement": "In vivo biodistribution, Pancreas", "setting": "[4]; 4 h", "value": "0.19 ± 0.06", "unit": "%ID/g"}, {"measurement": "In vivo biodistribution, Sm. lnt", "setting": "[4]; 4 h", "value": "2.08 ± 1.08", "unit": "%ID/g"}, {"measurement": "In vivo biodistribution, Spleen", "setting": "[4]; 4 h", "value": "0.20 ± 0.02", "unit": "%ID/g"}, {"measurement": "In vivo biodistribution, Stomach", "setting": "[4]; 4 h", "value": "4.82 ± 0.95", "unit": "%ID/g"}, {"measurement": "In vivo biodistribution, Adrenals", "setting": "[4]; 24 h", "value": "0.01 ± 0.01", "unit": "%ID/g"}, {"measurement": "In vivo biodistribution, Blood", "setting": "[4]; 24 h", "value": "0.05 ± 0.01", "unit": "%ID/g"}, {"measurement": "In vivo biodistribution, Kidney", "setting": "[4]; 24 h", "value": "0.60 ± 0.05", "unit": "%ID/g"}, {"measurement": "In vivo biodistribution, Lg. Int", "setting": "[4]; 24 h", "value": "0.59 ± 0.24", "unit": "%ID/g"}, {"measurement": "In vivo biodistribution, Liver", "setting": "[4]; 24 h", "value": "0.22 ± 0.03", "unit": "%ID/g"}, {"measurement": "In vivo biodistribution, Muscle", "setting": "[4]; 24 h", "value": "0.01 ± 0.01", "unit": "%ID/g"}, {"measurement": "In vivo biodistribution, Pancreas", "setting": "[4]; 24 h", "value": "0.03 ± 0.01", "unit": "%ID/g"}, {"measurement": "In vivo biodistribution, Sm. lnt", "setting": "[4]; 24 h", "value": "0.19 ± 0.01", "unit": "%ID/g"}, {"measurement": "In vivo biodistribution, Spleen", "setting": "[4]; 24 h", "value": "0.05 ± 0.01", "unit": "%ID/g"}, {"measurement": "In vivo biodistribution, Stomach", "setting": "[4]; 24 h", "value": "0.69 ± 0.23", "unit": "%ID/g"}]}
